# Rows were chosen to be rich in hits. Some 4.1% of all compounds tested hit in one or more screens of this group.
# KCNQ1 act = potentiators or activators of human KCNQ1 potassium channel | P51787 | 0.35% of 310,000 active | CHO-K1 KCNQ1, thallium flux FluxOR fluorescence; stronger effect = higher value | B-score at 10 µM;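 active = fluorescence ratio B-score, a plate-corrected score, at least three library SD, with initial intensity B-score within 5 SD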
#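 Material: CHO-K1 cells stably expressing KCNQ1. Medium: assay buffer for compound exposure, DMSO matched across wells. Reagent: K+/Tl+ depolarizing stimulus. Compound dosing: single-concentration screen. Times: 37 °C overnight plating, 90-min dark dye load, 20-min compound pretreatment. Technique: FluxOR Tl+ flux fluorescence.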
# hERG protect = compounds protecting human hERG from proarrhythmic drug block; activation (rescue from dofetilide block), less the hit threshold, % at 10 µM; 0.51% of 310,000 active; Q12809; CHO-hERG, FluxOR thallium flux, dofetilide IC70 present;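 active = activation above the mean of controls blocked by dofetilide plus 5 SD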;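 also: thallium influx through hERG after potassium depolarization seen as dye fluorescence rise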
# KCC2 mod = modulates chloride dependent transport by human KCC2; Q9H2X9; KCC2 cells, thallium flux FluoZin-2 fluorescence; 2.2% of 190,000 active; B-score of Tl+ flux slope (higher = more flux/activation; lower = inhibition) at 10 µM;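 active = thallium flux slope and its plate-corrected score both differing from the plate sample mean at a set confidence after two filtering rounds, in either direction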;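 also: slope of fluorescence scaled to starting intensity during 10 to 20 s after thallium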
# KCNQ1 inh = inhibitors of human KCNQ1 potassium channel | P51787 | CHO-K1 KCNQ1, FluxOR thallium flux fluorescence; stronger effect = higher value | B-score at 10 µM | 1.3% of 310,000 active | AID 2642;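 active = compounds whose thallium flux B-score, printed positive for inhibition, exceeds three library SD while starting fluorescence stays within three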;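 also: channel opened by potassium depolarization with thallium stimulus after 20 min compound exposure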
# KCNK9 block = human KCNK9 channel inhibition. Q9NPC2. HEK293 KCNK9, FluxOR thallium flux fluorescence; stronger effect = lower value. B-score at 10 µM. 1.2% of 310,000 active. AID 488922;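 active = ratio B-score over 3 SD below the library mean, with starting fluorescence within 5 SD of its mean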;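 also: negative B-score means less thallium flux so channel inhibition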
# Target sequence (Q9NPC2 whole entry, looked up): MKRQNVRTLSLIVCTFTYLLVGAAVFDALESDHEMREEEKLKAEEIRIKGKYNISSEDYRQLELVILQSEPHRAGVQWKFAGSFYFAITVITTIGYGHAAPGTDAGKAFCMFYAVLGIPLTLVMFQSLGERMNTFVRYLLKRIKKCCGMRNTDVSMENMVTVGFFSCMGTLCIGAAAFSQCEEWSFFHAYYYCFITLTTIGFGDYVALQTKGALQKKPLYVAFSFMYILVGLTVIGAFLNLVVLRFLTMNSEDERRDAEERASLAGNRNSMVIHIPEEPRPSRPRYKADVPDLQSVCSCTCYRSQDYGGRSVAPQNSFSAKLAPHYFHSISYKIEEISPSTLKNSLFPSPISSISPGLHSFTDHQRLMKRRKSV
# KCNK3 inh = human KCNK3 channel inhibition, primary screen | B-score at 10 µM | O14649 | AID 602410 | 0.84% of 340,000 active | CHO-KCNK3 thallium flux, FluxOR fluorescence; stronger effect = lower value;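 active = B-score under library mean minus 4 SD, starting fluorescence ratio at most library mean plus 5 SD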;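 also: more negative B-score means stronger inhibition of thallium flux through KCNK3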
# Target sequence (O14649 whole entry, looked up): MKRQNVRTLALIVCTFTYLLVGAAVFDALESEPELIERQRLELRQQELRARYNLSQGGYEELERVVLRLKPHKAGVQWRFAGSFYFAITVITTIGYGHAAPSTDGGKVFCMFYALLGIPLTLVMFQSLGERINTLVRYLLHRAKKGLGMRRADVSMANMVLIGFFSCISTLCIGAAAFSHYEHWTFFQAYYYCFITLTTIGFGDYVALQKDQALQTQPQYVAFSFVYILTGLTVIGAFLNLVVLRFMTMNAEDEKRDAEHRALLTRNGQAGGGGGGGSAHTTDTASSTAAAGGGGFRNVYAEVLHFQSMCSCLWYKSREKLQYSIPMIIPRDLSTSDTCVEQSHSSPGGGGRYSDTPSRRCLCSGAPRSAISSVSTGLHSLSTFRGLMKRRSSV
# KCC2 secondary = confirmation of human KCC2 transport modulators. HEK293-KCC2, thallium flux, FluoZin2 fluorescence; stronger effect = higher value. shares compounds with KCC2 mod. 15% of 3,700 active. normalised thallium flux (F/F0 slope) at 10 µM;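 active = thallium flux slope above the same plate's solvent-only control mean plus 3 SD; inconclusive = the two replicate wells disagree; inactive = no significant difference from solvent-only control wells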
# KCC2 bumet counter = thallium flux despite bumetanide block in KCC2 cells, secondary assay 3 | 49% of 3,700 active | HEK293-KCC2 + bumetanide/ouabain, thallium flux FluoZin2; stronger effect = higher value | normalized thallium flux at 10 µM | shares compounds with KCC2 mod;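 active = thallium entry rate above the same plate's blocked-transporter control wells by more than 3 SD; inconclusive = the two repeat wells disagree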;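 also: raw slope of fluorescence over initial fluorescence between 10 and 20 s after thallium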
# KCC2 sec2 = confirmation of human KCC2 transport modulators; shares compounds with KCC2 mod; HEK293-KCC2, thallium flux FluoZin2 fluorescence; actives lie on both sides; F/F0 rise rate, 10–20 s post-thallium; normalized thallium flux at 10 µM; 23% of 3,700 active; AID 1715;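 active = thallium flux slope more than 3 SD above or below the plate's solvent-only control mean, mostly below; inconclusive = the two repeat wells disagreed; inactive = no significant shift from solvent-only controls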
# HEK293 Tl flux = parental HEK flux effect, counter-screen | shares compounds with KCC2 mod | HEK293 parental cells, thallium flux FluoZin2, ouabain; baseline-ratio fluorescence slope, 10–20 s after thallium | thallium flux rate (normalised fluorescence) at 10 µM | 46% of 3,700 active | AID 1716;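 active = thallium flux rate significantly above the same plate's solvent-only control wells, beyond their mean plus 3 SD; inconclusive = the two replicate wells gave conflicting results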
# KCC2 ouabain = confirmation of human KCC2 modulators with ouabain. AID 1717. HEK293-KCC2, thallium flux FluoZin2 fluorescence; bidirectional: low = inhibitor, high = activator. 48% of 3,700 active. shares compounds with KCC2 mod. raw Tl+ flux slope (below DMSO = inhibition, above = activation) at 10 µM;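 active = thallium flux slope beyond 3 SD from same-plate DMSO control mean in most replicates, usually higher, sometimes lower; inconclusive = repeat tests gave conflicting results; inactive = no significant difference from controls in most replicates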;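 also: slope of initial-normalized fluorescence between seconds 10 and 20 after thallium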
# HEK293 Tl flux2 = acts in parental HEK cells, second KCC2 counter-screen. shares compounds with KCC2 mod. HEK293 parental, thallium flux FluoZin-2 fluorescence slope. thallium flux slope at 10 µM. 33% of 3,700 active. AID 1718;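 active = thallium flux slope above the same plate's solvent-control mean plus 3 SD in both duplicate wells; inconclusive = duplicate wells that disagreed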;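 also: run without ouabain in cells lacking the KCC2 cotransporter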
# Numbers stand for hits; . = inactive; ? = inconclusive; / = no result shown.
SMILES,KCNQ1 act,hERG protect,KCC2 mod,KCNQ1 inh,KCNK9 block,KCNK3 inh,KCC2 secondary,KCC2 bumet counter,KCC2 sec2,HEK293 Tl flux,KCC2 ouabain,HEK293 Tl flux2
COc1cccc(NC(=O)COc2ccc(C(=O)N3CCN(C)CC3)cc2)c1,.,.,/,.,.,.,/,/,/,/,/,/
CN(C)c1ccc(/C=C/c2ccncc2)cc1,/,/,/,/,/,.,0.0032,-0.004,0.021,0.0031,0.0058,?
Cc1ccc(-c2csc(N3CCC(C(N)=O)CC3)n2)cc1,/,/,/,/,/,.,/,/,/,/,/,/
O=C(CCCCC(=O)NNC(=O)COc1ccccc1)NNC(=O)COc1ccccc1,.,.,/,.,.,.,/,/,/,/,/,/
COc1ccc(CN2CN=C(Nc3nc4ccccc4s3)NC2)cc1,.,.,-5.45,.,.,.,.,.,.,.,.,.
Cc1cccc(C(=O)NC(=S)NNC(=O)Cc2ccccc2)c1,.,.,14.2,.,.,.,0.0185,0.0484,.,0.0247,0.041,0.0146
Cc1cc(C=C2C(=O)c3ccccc3C2=O)c(C)n1-c1cccc(C(=O)O)c1,.,.,-5.4,.,.,.,.,?,0.02,0.0056,0.01,.
Cc1nn(CCCC(=O)N2CCc3ccccc3C2)c(=O)c2cc3sccc3n12,.,.,-6.5,.,.,.,.,.,?,?,0.012,.
COc1ccc(/C=N/N(C)C2=NCCN2)c(OC)c1OC,.,.,/,.,.,.,/,/,/,/,/,/
O=C(Nc1nnc(C2=COCCO2)o1)c1ccc(Cl)cc1,.,.,8.51,.,.,.,?,0.0258,.,0.0208,0.0325,?
CN(c1ccccc1)S(=O)(=O)c1ccc(C(=O)Nc2nnc(-c3ccc(F)cc3)o2)cc1,.,.,17.6,.,.,/,0.0133,0.0556,.,?,0.0383,.
O=C(CCSc1ccccc1)NCCSCc1ccccc1,.,.,-3.53,.,.,.,?,.,0.0215,?,0.0133,?
Cc1ccc(C(=O)Oc2cccc(NC(=O)c3ccco3)c2)cc1S(=O)(=O)N1CCC(C)CC1,.,.,.,.,.,.,/,/,/,/,/,/
Cn1c(CSc2nc3ccccc3s2)n[nH]c1=S,.,.,/,.,.,.,?,.,?,.,0.0115,?
Clc1c(Cl)c(Cl)c2n[nH]nc2c1Cl,.,.,-6.7,.,.,.,?,.,?,0.0034,0.013,0.0074
COC(=O)c1ccc(CNC(=O)Cn2nnnc2CN(C)C(C)C)cc1,.,.,/,.,.,.,/,/,/,/,/,/
Cc1cc(-c2nc3cccnc3s2)ccc1NS(=O)(=O)c1ccc2c(c1)OCCO2,.,.,-3.9,.,.,.,.,.,.,.,.,.
CN(C)CCCN1C(=O)c2oc3ccc(Cl)cc3c(=O)c2C1c1cccnc1 (stereo not drawn),.,.,3.7,.,.,.,.,0.015,.,0.0099,?,.
CCOc1ccccc1CNC(=O)CCC(=O)N1Cc2ccccc2Oc2ncccc21,.,.,/,.,.,.,/,/,/,/,/,/
COc1ccc(CN2CCN(c3ncnc4scc(-c5ccc(F)cc5)c34)CC2)cc1,.,.,/,.,.,.,/,/,/,/,/,/
CN(C)c1ccc(C(=O)c2ccc(O)cc2O)cc1,.,.,-3.59,.,.,.,.,.,.,.,?,.
O=C(NNC(=O)C12CC3CC(CC(C3)C1)C2)c1ccccn1,.,.,22,.,.,.,.,0.041,0.044,0.027,0.042,0.03
CCCOc1ccc(C(=O)NNC(=S)NC(=O)c2cc(-c3ccc(Cl)cc3)nc3ccccc23)cc1,.,.,.,.,.,.,/,/,/,/,/,/
Cc1ccc(NC(=O)/C(=C\C=C\c2ccccc2)NC(=O)c2ccccc2)cc1,.,.,-4,.,.,.,?,.,.,.,0.0135,.
CCCN1C(=O)c2cc(C(=O)O)ccc2C1O (stereo not drawn),.,.,.,.,.,.,/,/,/,/,/,/
SMILES,KCNQ1 act,hERG protect,KCC2 mod,KCNQ1 inh,KCNK9 block,KCNK3 inh,KCC2 secondary,KCC2 bumet counter,KCC2 sec2,HEK293 Tl flux,KCC2 ouabain,HEK293 Tl flux2
O=C(C[C@H]1C/C=C\CC[C@@H](Cc2ccc(F)cc2)C(=O)OCCNC1=O)NCCO,/,/,/,/,/,.,/,/,/,/,/,/
Cc1sc(-n2c(C)cc(/C=C3\SC(=S)NC3=O)c2C)c(C#N)c1C,9,.,9,.,.,.,.,0.016,.,0.016,?,?
Cc1ccc(C2(c3noc(CN(C)CC4CCCCO4)n3)CCCC2)cc1 (stereo not drawn),.,.,.,.,.,.,/,/,/,/,/,/
CN(C)S(=O)(=O)N(CC(=O)NCCSCc1ccccc1)c1ccccc1,.,.,-3.71,.,.,.,.,0.006,0.0243,.,?,.
CCOc1ccc2nc(SC3CC(=O)N(c4ccccc4)C3=O)sc2c1 (stereo not drawn),.,.,.,.,.,.,/,/,/,/,/,/
O=C(CN1C(=O)NC2(CCCC2)C1=O)OCCOc1ccc(Br)cc1,.,.,/,.,.,.,/,/,/,/,/,/
c1nc(SSc2ncnc3nc[nH]c23)c2[nH]cnc2n1,/,/,/,/,/,.,/,/,/,/,/,/
CCOC(=O)CSc1cc(CS(=O)c2ccc(Cl)cc2)nc(-c2ccccc2)n1 (stereo not drawn),.,.,/,.,.,.,/,/,/,/,/,/
CCc1nn(CCCC(=O)N2CCc3ccccc3C2)c(=O)c2cc3occc3n12,.,.,-5.8,.,.,.,.,.,.,.,0.014,.
C/C(=N\N(c1ccccc1)c1ccccc1)c1ccco1,.,.,.,.,.,.,/,/,/,/,/,/
CCOC(=O)c1nn(-c2ccccc2)c(C#N)c1NC(=O)c1nn(CC)cc1Br,.,.,/,.,.,.,/,/,/,/,/,/
Cc1ccc(-n2nc3c(c2NC(=O)c2ccc4c(c2)OCO4)CS(=O)C3)c(C)c1 (stereo not drawn),.,.,/,.,.,.,/,/,/,/,/,/
Cc1cccc(CN2CCCC(C(=O)N3CCCCC3)C2)c1 (stereo not drawn),.,.,/,.,.,.,/,/,/,/,/,/
